Assay results taken from ChEMBL document CHEMBL4665875, “Synthesis, biological evaluation and in silico modeling of novel pan-genotypic NS5A inhibitors” (Bioorg Med Chem, 2020).

Legend:
[1] = Cytotoxicity against HCV genotype 1b NS5A infected human HuH7 cells assessed as reduction in cell viability measured after 72 hrs by CellTiter-Glo assay; settings: HuH7 cells infected with HCV genotype 1b NS5A
[2] = Oral bioavailability in Sprague-Dawley rat at 10 mg/kg, po measured after 24 hrs by LC-MS/MS analysis; format: ADME, organism-based; settings: in vivo
In short: (§1)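 Male Sprague-Dawley rats (8–10 weeks), jugular-vein catheterized and fasted 12 h with water available. Oral dose of 10 mg/kg given in 0.5% methyl cellulose. Blood taken into EDTA at 15, 30 min and 1, 2, 4, 8 and 24 h. Plasma protein-precipitated with acetonitrile containing tolbutamide internal standard, held at −20 °C for 15 min, centrifuged, then analysed by LC-MS/MS.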

[3] = AUC (0 to infinity) in Sprague-Dawley rat at 10 mg/kg, po measured after 24 hrs by LC-MS/MS analysis; format: ADME, organism-based; design: route oral, time 24 hrs, dose 10 mg/kg; settings: in vivo; for AUC(0-inf): Sprague-Dawley
In short: as §1

[4] = MRT (0 to infinity) in Sprague-Dawley rat at 10 mg/kg, po measured after 24 hrs by LC-MS/MS analysis; format: ADME, organism-based; settings: in vivo
In short: as §1

[5] = Half life in Sprague-Dawley rat at 2 mg/kg, iv measured after 24 hrs by LC-MS/MS analysis; format: ADME, organism-based; settings: in vivo
In short: (§2)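 Male Sprague-Dawley rats (8–10 weeks), jugular-vein catheterized and fasted 12 h with water available. Intravenous dose of 2 mg/kg given in 10% DMSO/10% Solutol/80% 0.05 M N-methylglucamine. Blood taken into EDTA at 5, 15, 30 min and 1, 2, 4, 8 and 24 h. Plasma precipitated with acetonitrile plus tolbutamide internal standard, then analysed by LC-MS/MS.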

[6] = Tmax in Sprague-Dawley rat at 2 mg/kg, iv measured after 24 hrs by LC-MS/MS analysis; format: ADME, organism-based; settings: in vivo
In short: as §2

[7] = AUC (0 to infinity) in Sprague-Dawley rat at 2 mg/kg, iv measured after 24 hrs by LC-MS/MS analysis; format: ADME, organism-based; design: route intravenous, dose 2 mg/kg, time 24 hrs; settings: in vivo
In short: as §2

[8] = Cmax in Sprague-Dawley rat at 10 mg/kg, po measured after 24 hrs by LC-MS/MS analysis; format: ADME, organism-based; design: route oral, time 24 hrs, dose 10 mg/kg; settings: in vivo
In short: as §1

[9] = Cmax in Sprague-Dawley rat at 2 mg/kg, iv measured after 24 hrs by LC-MS/MS analysis; format: ADME, organism-based; design: route intravenous, dose 2 mg/kg, time 24 hrs; settings: in vivo
In short: as §2

[10] = AUClast in Sprague-Dawley rat at 2 mg/kg, iv measured after 24 hrs by LC-MS/MS analysis; format: ADME, organism-based; design: route intravenous, time 24 hrs, dose 2 mg/kg; settings: in vivo
In short: as §2

[11] = AUClast in Sprague-Dawley rat at 10 mg/kg, po measured after 24 hrs by LC-MS/MS analysis; format: ADME, organism-based; design: route oral, dose 10 mg/kg, time 24 hrs; settings: in vivo
In short: as §1

[12] = MRTlast in Sprague-Dawley rat at 10 mg/kg, po measured after 24 hrs by LC-MS/MS analysis; format: ADME, organism-based; settings: in vivo
In short: as §1

[13] = Tmax in Sprague-Dawley rat at 10 mg/kg, po measured after 24 hrs by LC-MS/MS analysis; format: ADME, organism-based; settings: in vivo
In short: as §1

[14] = MRT (0 to infinity) in Sprague-Dawley rat at 2 mg/kg, iv measured after 24 hrs by LC-MS/MS analysis; format: ADME, organism-based; settings: in vivo
In short: as §2

[15] = Half life in Sprague-Dawley rat at 10 mg/kg, po measured after 24 hrs by LC-MS/MS analysis; format: ADME, organism-based; settings: in vivo; for half-life: Sprague-Dawley
In short: as §1

[16] = MRTlast in Sprague-Dawley rat at 2 mg/kg, iv measured after 24 hrs by LC-MS/MS analysis; format: ADME, organism-based; settings: in vivo
In short: as §2

Compound: COC(=O)N[C@H](C(=O)N1CCC[C@H]1c1ncc(-c2ccc(C#CC#Cc3cnc([C@@H]4CCCN4C(=O)[C@H](NC(=O)OC)c4ccccc4)[nH]3)c(N3CCN(C)CC3)c2)[nH]1)C(C)C
- CC50 at 72 h [1]: > 10 µM

Compound: COC(=O)N[C@H](C(=O)N1CCC[C@H]1c1ncc(-c2ccc(C#CC#Cc3cnc([C@@H]4CCCN4C(=O)[C@@H](NC(=O)OC)C(C)C)[nH]3)cc2)[nH]1)c1ccccc1
- CC50 at 72 h [1]: > 10 µM

Compound: COC(=O)N[C@H](C(=O)N1CCC[C@H]1c1ncc(C#CC#Cc2ccc(-c3cnc([C@@H]4CCCN4C(=O)[C@@H](NC(=O)OC)C(C)C)[nH]3)cc2-c2cccc(-c3ccccc3)c2)[nH]1)C(C)C
- CC50 at 72 h [1]: > 10 µM

Compound: COC(=O)N[C@H](C(=O)N1CCC[C@H]1c1ncc(C#CC#Cc2ccc(-c3cnc([C@@H]4CCCN4C(=O)[C@@H](NC(=O)OC)C(C)C)[nH]3)cc2-c2ccccc2)[nH]1)C(C)C
- CC50 at 72 h [1]: > 10 µM

Compound: COC(=O)N[C@H](C(=O)N1CCC[C@H]1c1ncc(-c2ccc(C#CC#Cc3cnc([C@@H]4CCCN4C(=O)[C@H](NC(=O)OC)c4ccccc4)[nH]3)c(Sc3ccccc3)c2)[nH]1)C(C)C
- CC50 at 72 h [1]: > 10 µM

Compound: COC(=O)N[C@H](C(=O)N1CCC[C@H]1c1ncc(-c2ccc(C#CC#Cc3cnc([C@@H]4CCCN4C(=O)[C@H](NC(=O)OC)c4ccccc4)[nH]3)c(-c3ccc(N4CCN(C)CC4)cc3)c2)[nH]1)C(C)C
- CC50 at 72 h [1]: > 10 µM

Compound: COC(=O)N[C@H](C(=O)N1CCC[C@H]1c1ncc(-c2cc(C)c(C#CC#Cc3cnc([C@@H]4CCCN4C(=O)[C@H](NC(=O)OC)c4ccccc4)[nH]3)c(-c3ccccc3)c2)[nH]1)C(C)C
- CC50 at 72 h [1]: > 10 µM

Compound: COC(=O)N[C@H](C(=O)N1CCC[C@H]1c1ncc(C#CC#Cc2ccc(-c3cnc([C@@H]4CCCN4C(=O)[C@@H](NC(=O)OC)C(C)C)[nH]3)cc2-c2ccc3ccccc3c2)[nH]1)C(C)C
- CC50 at 72 h [1]: > 10 µM

Compound: COC(=O)N[C@H](C(=O)N1CCC[C@H]1c1ncc(-c2ccc(C#CC#Cc3cnc([C@@H]4CCCN4C(=O)[C@H](NC(=O)OC)c4ccccc4)[nH]3)c(-c3cccc(F)c3F)c2)[nH]1)C(C)C.Cl.Cl
- bioavailability [2]: 2.4%
- AUC ([3]; 24 h): 328.7 ng·h/mL
- MRT inf [4]: 0.4 h
- half-life [5]: 3.2 h
- CC50 at 72 h [1]: > 10 µM
- Tmax [6]: 4.98 min
- AUC(0-inf) [7]: 2730 ng·h/mL
- Cmax ([8]; 24 h): 15.2 ng/mL
- Cmax [9]: 1160 ng/mL
- AUC(0-t) at 24 h [10]: 2720 ng·h/mL
- AUC(0-t) at 24 h [11]: 271 ng·h/mL
- MRT last at 24 h [12]: 0.3 h
- Tmax ([13]; 10 mg/kg, 24 h): 0.7 h
- MRT inf [14]: 3.3 h
- t1/2 ([15]; 10 mg/kg, 24 h): 2.5 h
- MRT last at 24 h [16]: 3.2 h

Compound: COC(=O)N[C@H](C(=O)N1CCC[C@H]1c1ncc(-c2ccc(C#CC#Cc3cnc([C@@H]4CCCN4C(=O)[C@H](NC(=O)OC)c4ccccc4)[nH]3)c(-c3ccc(-c4ccccc4)cc3)c2)[nH]1)C(C)C
- CC50 at 72 h [1]: > 10 µM

Compound: COC(=O)N[C@H](C(=O)N1CCC[C@H]1c1ncc(C#CC#Cc2ccc(-c3cnc([C@@H]4CCCN4C(=O)[C@@H](NC(=O)OC)C(C)C)[nH]3)cc2-c2ccc(C(C)(C)C)cc2)[nH]1)C(C)C
- CC50 at 72 h [1]: > 10 µM

Compound: COC(=O)N[C@H](C(=O)N1CCC[C@H]1c1ncc(-c2ccc(C#CC#Cc3cnc([C@@H]4CCCN4C(=O)[C@H](NC(=O)OC)c4ccccc4)[nH]3)c(-c3cccc(-c4ccccc4)c3)c2)[nH]1)C(C)C
- CC50 at 72 h [1]: > 10 µM

Compound: COC(=O)N[C@H](C(=O)N1CCC[C@H]1c1ncc(-c2ccc(C#CC#Cc3cnc([C@@H]4CCCN4C(=O)[C@H](NC(=O)OC)c4ccccc4)[nH]3)c(-c3ccccc3)c2)[nH]1)C(C)C.Cl.Cl
- bioavailability [2]: 31%
- AUC(0-inf) [3]: 13100 ng·h/mL
- MRT inf [4]: 3.1 h
- half-life [5]: 1.2 h
- CC50 at 72 h [1]: > 10 µM
- Tmax [6]: 4.98 min
- AUC(0-inf) [7]: 8330 ng·h/mL
- Cmax ([8]; Sprague-Dawley, read-out: Cmax): 2980 ng/mL
- Cmax [9]: 7760 ng/mL
- AUC(0-t) at 24 h [10]: 8260 ng·h/mL
- AUC(0-t) at 24 h [11]: 12600 ng·h/mL
- MRT last at 24 h [12]: 2.8 h
- Tmax ([13]; Sprague-Dawley, read-out: Tmax): 2 h
- MRT inf [14]: 1.3 h
- half-life [15]: 1.6 h
- MRT last at 24 h [16]: 1.2 h

Compound: COC(=O)N[C@H](C(=O)N1CCC[C@H]1c1ncc(C#CC#Cc2c(C)cc(-c3cnc([C@@H]4CCCN4C(=O)[C@@H](NC(=O)OC)C(C)C)[nH]3)cc2-c2ccccc2)[nH]1)C(C)C
- CC50 at 72 h [1]: > 10 µM

Compound: COC(=O)N[C@H](C(=O)N1CCC[C@H]1c1ncc(C#CC#Cc2c(F)cc(-c3cnc([C@@H]4CCCN4C(=O)[C@@H](NC(=O)OC)C(C)C)[nH]3)cc2-c2ccccc2)[nH]1)C(C)C
- CC50 at 72 h [1]: > 10 µM

Compound: COC(=O)N[C@H](C(=O)N1CCC[C@H]1c1ncc(-c2ccc(C#CC#Cc3cnc([C@@H]4CCCN4C(=O)[C@H](NC(=O)OC)c4ccccc4)[nH]3)c(-c3cccc(C(C)(C)C)c3)c2)[nH]1)C(C)C
- CC50 at 72 h [1]: > 10 µM

Compound: COC(=O)N[C@H](C(=O)N1CCC[C@H]1c1ncc(-c2ccc(C#CC#Cc3cnc([C@@H]4CCCN4C(=O)[C@H](NC(=O)OC)c4ccccc4)[nH]3)c(N(C)c3ccccc3)c2)[nH]1)C(C)C
- CC50 at 72 h [1]: > 10 µM

Compound: COC(=O)N[C@H](C(=O)N1CCC[C@H]1c1ncc(-c2ccc(C#CC#Cc3cnc([C@@H]4CCCN4C(=O)[C@H](NC(=O)OC)c4ccccc4)[nH]3)c(-c3ccc(C(C)(C)C)cc3)c2)[nH]1)C(C)C
- CC50 at 72 h [1]: > 10 µM

Compound: COC(=O)N[C@H](C(=O)N1CCC[C@H]1c1ncc(C#CC#Cc2ccc(-c3cnc([C@@H]4CCCN4C(=O)[C@@H](NC(=O)OC)C(C)C)[nH]3)cc2)[nH]1)c1ccccc1
- CC50 at 72 h [1]: > 10 µM

Compound: COC(=O)N[C@H](C(=O)N1CCC[C@H]1c1ncc(-c2cc(F)c(C#CC#Cc3cnc([C@@H]4CCCN4C(=O)[C@H](NC(=O)OC)c4ccccc4)[nH]3)c(-c3ccccc3)c2)[nH]1)C(C)C
- CC50 at 72 h [1]: > 10 µM

Compound: COC(=O)N[C@H](C(=O)N1CCC[C@H]1c1ncc(-c2ccc(C#CC#Cc3cnc([C@@H]4CCCN4C(=O)[C@H](NC(=O)OC)c4ccccc4)[nH]3)c(-c3ccc(N(C)C)cc3)c2)[nH]1)C(C)C
- CC50 at 72 h [1]: > 10 µM

Compound: COC(=O)N[C@H](C(=O)N1CCC[C@H]1c1ncc(-c2ccc(C#CC#Cc3cnc([C@@H]4CCCN4C(=O)[C@H](NC(=O)OC)c4ccccc4)[nH]3)c(-c3cccc(F)c3F)c2)[nH]1)C(C)C
- bioavailability [2]: 4.3%
- AUC(0-inf) [3]: 61.7 ng·h/mL
- MRT inf [4]: 1.5 h
- half-life [5]: 4.6 h
- Tmax [6]: 4.98 min
- AUC(0-inf) [7]: 285 ng·h/mL
- Cmax ([8]; Sprague-Dawley, read-out: Cmax): 38.3 ng/mL
- Cmax [9]: 114 ng/mL
- AUC(0-t) at 24 h [10]: 279 ng·h/mL
- AUC(0-t) at 24 h [11]: 58.7 ng·h/mL
- MRT last at 24 h [12]: 1.4 h
- Tmax ([13]; Sprague-Dawley, read-out: Tmax): 1 h
- MRT inf [14]: 4.7 h
- half-life [15]: 0.6 h
- MRT last at 24 h [16]: 4.2 h

Compound: COC(=O)N[C@H](C(=O)N1CCC[C@H]1c1ncc(-c2ccc(C#CC#Cc3cnc([C@@H]4CCCN4C(=O)[C@H](NC(=O)OC)c4ccccc4)[nH]3)c(Oc3ccccc3)c2)[nH]1)C(C)C
- CC50 at 72 h [1]: > 10 µM
